High-throughput results (PubChem BioAssay)
PRMT1 FP inh – PRMT1 methyltransferase inhibitors, primary screen, biochemical, fluorescence polarization; Protein arginine N-methyltransferase 1 (Homo sapiens), Q99873; recombinant PRMT1, activity-based probe fluorescence polarization; inhibition, % at 2.79 µM; actives 1.3% (n = 370,000); AID 652257, 2013;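 active means inhibition above about 21% made by adding two undisclosed values, limit read from the data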
Target sequence (Q99873 whole entry, looked up): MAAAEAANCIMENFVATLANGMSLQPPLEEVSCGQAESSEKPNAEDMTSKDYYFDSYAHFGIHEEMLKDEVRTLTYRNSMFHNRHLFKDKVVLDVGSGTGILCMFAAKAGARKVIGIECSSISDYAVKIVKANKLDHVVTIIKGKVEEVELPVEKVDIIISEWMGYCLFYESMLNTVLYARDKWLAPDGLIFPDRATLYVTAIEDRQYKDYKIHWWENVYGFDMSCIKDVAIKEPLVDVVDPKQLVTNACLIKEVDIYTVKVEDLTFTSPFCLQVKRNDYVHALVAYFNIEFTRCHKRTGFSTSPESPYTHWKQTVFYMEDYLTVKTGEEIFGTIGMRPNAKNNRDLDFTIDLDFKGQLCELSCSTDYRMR
mABHD4 FP – ABHD4 inhibitors, primary screen, biochemical, fluorescence polarization, mouse; (Lyso)-N-acylphosphatidylethanolamine lipase (Mus musculus), Q8VD66; inhibition, % at 8.92 µM; purified mABHD4, FP-Rh probe fluorescence polarization; actives 0.54% (n = 370,000);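 active means inhibition exceeding the mean over every tested compound plus 3 SD, cut at about 30% in these data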;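 further: 0% = plate median of compound wells and 100% = S159A mutant with DMSO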
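system = mouse ABHD4 enzyme, wild type | medium = HEPES pH 7.0, NaCl, Pluronic buffer | also added = FP-Rh probe | incubation = Enzyme–compound pre-incubation 45 min, then probe 60 min, both 25 °C | technique = fluorescence polarization, excitation 525 nm, emission 598 nm, BODIPY TMR filters | controls = S159A mutant high control, sample median low control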
DAGLB inhibitor – DAGLB lipase inhibitors, primary screen, biochemical, fluorescence, HTS; HEK293T DAGLB membrane lysate, EnzChek fluorogenic substrate; AID 504411, 2011; actives 0.059% (n = 340,000); inhibition, % at 5.17 µM; Diacylglycerol lipase-beta (Homo sapiens), Q8NCG7; in the data active means inhibition above about 34%;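 further: 0% = enzyme with vehicle and 100% = wells lacking enzyme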
HTRA1 inhibitor – HTRA1 serine protease inhibitors, primary screen, biochemical, fluorescence polarization, HTS | actives 0.5% (n = 340,000) | Q92743 | inhibition, % at 5.96 µM | recombinant HTRA1, FP-rhodamine activity-based probe | AID 504803, 2011; in the data active means inhibition above about 36%;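 further: 0% = enzyme with DMSO and 100% = wells lacking enzyme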
rCAG RNA binder – binders of r(CAG) RNA repeats, primary screen, biochemical, fluorescence; actives 1.3% (n = 370,000); inhibition, % at 3 µM; AID 651821, 2012; r(CAG) RNA repeat, TO-PRO-1 dye displacement fluorescence;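 active means inhibition above the plate cutoff, the mean of all test compounds on that plate plus 3 SD, cut at about 35% in these data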;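 further: 0% = DMSO alone and 100% = 100 µM mitoxantrone as full dye displacement; higher means more dye released from RNA so lower well fluorescence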
LEDGF integ inh – blockers of LEDGF/p75-dependent integrase strand transfer – biochemical, TR-FRET, high throughput, primary screen; HIV-1 integrase (with human LEDGF/p75); TR-FRET IN-LEDGF/p75 DNA integration, Eu/Cy5; inhibition, % at 3.7 µM; actives 0.64% (n = 370,000); AID 743269, 2014;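 active means inhibition above the screen-wide mean plus 3 SD, cut at about 13% in these data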;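 further: signal is the Cy5 over europium emission ratio at 671 and 618 nm; 0% = plate median of compound wells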
PRMT1 confirm – PRMT1 methyltransferase inhibitors, confirmation, biochemical, fluorescence polarization, triplicate; actives 42% (n = 3,300); inhibition, % at 2.79 µM; recombinant His-PRMT1, activity-based probe fluorescence polarization; AID 687036, 2013; shares compounds with PRMT1 FP inh;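 active means mean inhibition across replicates above the hit cutoff derived for the earlier primary screen, cut at about 22% in these data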
* marks the source's active call; other numbers are inactive results; nt = no result given. This is a sample that favours compounds with a hit; in the whole collection about 3.2% have one here.

SMILES	PRMT1 FP inh	mABHD4 FP	DAGLB inhibitor	HTRA1 inhibitor	rCAG RNA binder	LEDGF integ inh	PRMT1 confirm
CCC(=O)Nc1nc(C)c(-c2csc(Nc3cccc(O)c3)n2)s1	48.9*	-2.8	-1.2	12.3	16.7	7.4	4.9
O=C1N=C(N2CCCCC2)SC1=C1CCCCC1	7.9	9.2	1.1	3.7	5.4	3.1	nt
OCCC1CN(Cc2cccn2-c2cccnc2)CCN1Cc1ccccc1 (configuration not stated)	-0.7	0.8	-0.7	4.7	-9.2	3.7	nt
O=C(O)CNc1nc(-c2ccccc2)c2cc([N+](=O)[O-])ccc2n1	26.1*	13.8	1.3	1.4	9.0	-0.3	30.1*
CCCOC(=O)C1=C(C)NC2=C(C(=O)CCC2)C1c1ccc(N(C)C)cc1 (configuration not stated)	3.4	-0.6	0.6	0.3	-0.2	-8.5	nt
O=C(Nc1ccccc1)Nc1ccccc1NS(=O)(=O)c1cccs1	-0.6	-0.5	1.9	-1.0	17.5	-2.0	nt
Cc1ccccc1CS(=O)(=O)c1nnc([C@H](CC(C)C)NC(=O)OC(C)(C)C)o1	26.8*	25.0	-1.2	1.1	-4.5	-6.3	15.0
O=S(=O)([O-])CCC[n+]1c(SCCCS(=O)(=O)O)sc2ccc(Cl)cc21	70.9*	-0.6	-5.9	-5.7	10.6	2.4	74.9*
Cc1ccccc1-c1nc(S(=O)(=O)c2ccccc2)c(NCCN2CCOCC2)o1	0.2	-0.5	-5.2	-0.2	0.7	0.1	nt
C=CCn1c(SCC(=O)Nc2ccc(Br)cc2)nc(O)c(CC)c1=O	53.4*	-8.5	0.9	1.2	9.7	0.7	15.9
CC(=O)c1sc2nsc(SCCN3CCCC3)c2c1N	35.1*	7.4	-1.3	8.8	7.5	5.1	10.6
CCN(CC)CCNC(=O)c1cc([N+](=O)[O-])c(N(C)C)cc1OC	0.3	0.8	0.3	0.4	-3.2	5.1	nt
Cc1ccc(S(=O)(=O)N2[C@@H](c3ccc(Cl)cc3)C(C(=O)O)=CC[C@H]2c2cccc(Cl)c2)cc1	1.2	-8.3	1.5	-10.1	13.0	-1.6	nt
COc1ccc(CCC(=O)OCC(=O)Nc2sccc2C#N)cc1	0.5	3.5	-3.5	-3.1	13.8	-3.2	nt
CCCOc1ccc(C(=O)NNC(=S)NC(=O)c2ccccc2)cc1	2.1	-3.8	-0.2	13.0	27.6	3.2	nt
COc1ccc(NC(=O)N(C)C[C@@H]2OCc3cn(nn3)CCCC(=O)N([C@H](C)CO)C[C@H]2C)cc1	65.2*	11.2	-1.7	4.0	-2.6	-1.0	6.0
CCOC(=O)c1c2n(c3ccc(O)cc13)CCCCC2	-0.9	6.4	0.3	-8.2	-2.6	-1.9	nt
Cc1cc(C)n(-c2ccc(C(=O)OCC(=O)Nc3ccc(S(N)(=O)=O)cc3)cc2)n1	-2.8	-8.3	-1.5	-2.9	7.5	1.0	nt
Oc1ccc(C(=S)N2CCN(Cc3ccccc3)CC2)cc1	38.3*	-2.8	0.8	-2.9	0.7	5.6	53.9*
COc1ccc(NC(=O)C2CC(=O)n3cnnc3S2)cc1 (configuration not stated)	74.2*	3.4	-1.4	3.7	6.5	-1.1	79.5*
COc1ccc(N2CCN(C(=O)COC(=O)c3c(-c4ccccc4)noc3C)CC2)cc1	-1.3	-4.3	-0.2	-2.0	2.8	0.3	nt
COc1ccc(-n2c(=S)[nH]c3cc(C(=O)Nc4ccccc4OC)ccc3c2=O)cc1	-3.5	4.4	nt	nt	0.5	6.0	nt
CN1CCc2c(sc(/N=C/c3ccco3)c2C(N)=O)C1	25.3*	-1.5	-3.0	-5.4	-6.3	-1.6	6.0
N#Cc1c2c(c(-c3ccco3)[nH]c1=O)CCCC2	46.2*	21.4	-0.3	3.1	14.5	12.8	1.5
